Measured values gathered from unrelated publications.
Each line is one published result; the experiments were not run side by side.
Target: Serine/threonine-protein kinase SIK3 (SIK3, Homo sapiens, UniProt Q9Y2K2)

SMILES | effect on | technique | tested at | remaining binding
CC(=O)Nc1c(C(C)=O)c(=O)n(C)c2nc(-c3ccc(Cl)cc3Cl)c(-c3ccc(Cl)cc3)cc12 | cell-free assay | competition with immobilised ligand | 1 µM | 100%
O=C(NCCCN1CCOCC1)c1ccc(Nc2ncc(Cl)c(-c3ccc(Cl)s3)n2)cc1 | binding | competition with immobilised ligand | 1 µM | 97%
CC1CCCN1c1nccc(-c2cnn3ncccc23)n1 (centres unmarked) | binding |  | 1 µM | 94%
CNC(=O)[C@@H]1CC[C@@H](n2c(-c3ccc4cnccc4c3)nc3ccc(C(=O)NCc4cccc(C(N)=O)c4)cc32)C1 | binding | competition with immobilised ligand | 1 µM | 88%
C[C@@H]1CCN(c2nccc(-c3cnn4ncccc34)n2)C1 | binding |  | 1 µM | 31%
Cc1cnc(Nc2ccc(C(=O)N3CCC(N4CCCC4)CC3)cc2)nc1-c1cc2ccccc2s1 | binding | competition with immobilised ligand | 1 µM | 61%
O=C(NCCCC1CCCCC1)c1ccc(CNC(=O)c2cnn(-c3ccccc3)c2C(F)(F)F)cc1 | cell-free assay | competition with immobilised ligand | 0.1 µM | 76%
COc1cnc(Nc2cccc(S(N)(=O)=O)c2)nc1N1CCN(c2ccccc2)CC1 | binding | competition with immobilised ligand | 1 µM | 84%
O=C(Nc1ccc(Oc2ccc(F)cc2)cc1)N1CCc2ncccc2[C@H]1c1ccc(F)cc1 | cell-free assay | competition with immobilised ligand | 1 µM | 100%
CN(c1nccc(-c2cnn3ncccc23)n1)C1CC1 | binding |  | 1 µM | 100%
Cc1cc(C)c(-n2ccn3nc(-c4cccnc4)cc23)cc1NC(=O)c1cc(C#N)cc(S(F)(F)(F)(F)F)c1 | cell-free assay | competition with immobilised ligand | 0.1 µM | 75.3%
CN(C)c1nccc(-c2cnn3ncccc23)n1 | binding |  | 1 µM | 99%
O=C(NCC1CCOCC1)c1n[nH]cc1NC(=O)c1c(F)cccc1F | binding | competition with immobilised ligand | 1 µM | 88%
N[C@H]1CCN(c2nccc(-c3cnn4ncccc34)n2)C1 | binding |  | 1 µM | 100%
O=C(c1ccc(Nc2ncc(Cl)c(-c3cc4ccccc4s3)n2)cc1)N1CCC(N2CCCC2)CC1 | binding | competition with immobilised ligand | 1 µM | 98%
CCN1CCN(Cc2ccc(C(=O)Nc3ccc(C)c(Oc4ccc5c(c4)CC(=O)N5)c3)cc2C(F)(F)F)CC1 | binding | competition with immobilised ligand | 1 µM | 100%
C[C@H](c1ccc(F)cc1)N(Cc1cccc(C(=O)O)c1)C(=O)c1cnc2ccccc2c1 | cell-free assay | competition with immobilised ligand | 1 µM | 80%
Nc1ncc2c(n1)-c1c([nH]c3ccc(C#CC4CC4)cc13)CCCC2 | binding | competition with immobilised ligand | 1 µM | 100%
CN(C)c1ncc(F)c(-c2cnn3ncccc23)n1 | binding |  | 1 µM | 87%
CCCCN(CCCC)C(=O)CN1C[C@H](c2cc(OC)c3c(c2)OCO3)[C@@H](C(=O)O)[C@@H]1CC(C)(C)CCC | cell-free assay | competition with immobilised ligand | 1 µM | 60.5%
